The labels stand for the following.
B1: tRNA (parent)
chain: GUUCCGUUGGCGUAAUGGUAACGCGUCUCCCUCCUAAGGAGAAGACUGCGGGUUCGAGUCCCGUACGGAACG

The values that follow come from the RNAGym collection of RNA variant scans (doi:10.1126/science.aae0568).

Fewer inactive variants are shown than the library holds. Some results are limits rather than exact numbers.

The series covers variants of B1. Put plainly: yeast fitness relative to wild type (ratio to wild type); higher = fitter; tRNA-Arg(CCU), competitive growth, 37 C, YPD. The method, boiled down:
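A pool of Saccharomyces cerevisiae strains, each with a tRNA-Arg(CCU) gene variant at the native genomic locus, was competed in YPD at 37°C for 24 hours across six parallel replicates. The variants had been chemically synthesised at a 3% per-site mutation rate over 69 sites, and gene amplicons before and after competition were read by 100-nucleotide paired-end sequencing. Darwinian fitness relative to wild type rested on changes in genotype frequencies. Genotypes required ≥ 100 starting reads, and estimates < 0.5 were set to 0.5.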
Consider C30A A42C, for which the yeast fitness turned out to be 0.789.

On to G17A C24U C34A A40G C61U A69U, for which the yeast fitness is no more than 0.5.

On to U26A G39U A45C, for which the yeast fitness was no more than 0.5.

A36U A45G G67A: the yeast fitness is no more than 0.5.

Take U26C C60G: the yeast fitness is 0.642.

On to A21G A36C, for which the yeast fitness is 0.557.

In the case of A40G A70C, the yeast fitness amounted to 0.946.

A42C C61G A65U: the yeast fitness amounted to 0.539.

U3C G23A C27G C33A: the yeast fitness was no more than 0.5.

For G17C C24U C46G C62G, the yeast fitness was 0.572.

Take G12C U59A A69C: the yeast fitness was no more than 0.5.

On to A21G C27G A42U, for which the yeast fitness is no more than 0.5.

As to U2A G6C A14C, the yeast fitness is no more than 0.5.

Take A20C U54G: the yeast fitness was found to be 0.539.

Turning to C22A C33G A43C, the yeast fitness came out at 0.55.

Consider A37C A70G, for which the yeast fitness was 0.769.

Regarding C46U G67C, the yeast fitness is 1.02.

Take G9A A14U C29G C34A G63A: the yeast fitness was no more than 0.5.

Consider C27A U35A A43U, for which the yeast fitness was no more than 0.5.

Consider U7A G17A, for which the yeast fitness came to 0.731.

As to C11U G44A G50A C66G, the yeast fitness is 0.511.

As to U8A G10A G58C A69U, the yeast fitness is no more than 0.5.

Turning to G9A A20C, the yeast fitness was determined as 0.871.

As to C22G G52A, the yeast fitness was 0.772.

Take C4G A36G: the yeast fitness was 0.939.

G9A C34A G58A: the yeast fitness was determined as 0.667.

As for U8C G9A C22G U32G C49G C55G, the yeast fitness was no more than 0.5.

G38C C46A C62G C66U: the yeast fitness was no more than 0.5.

As for C11G A21U G68C, the yeast fitness was no more than 0.5.

Regarding G23C C29G A43U, the yeast fitness was no more than 0.5.

On to C11U A20G G23C C31U C46G A70U, for which the yeast fitness was no more than 0.5.

As for U8A U26C G38A, the yeast fitness was no more than 0.5.

As to G10A A42G, the yeast fitness was 0.656.

Take C5G G48A A70U: the yeast fitness is 0.803.

Take G38C U59C: the yeast fitness is 0.711.

On to G25C U53A A57U A65U, for which the yeast fitness is no more than 0.5.

C4A G6A A40G U53G C62G C66U: the yeast fitness worked out at 0.6.

With G25C C29A G52A A65G, the yeast fitness was no more than 0.5.

On to G9A C24G C34G C55A A65G, for which the yeast fitness was no more than 0.5.

As for U2C A43C, the yeast fitness amounted to 0.874.

In the case of G9C A14G G44A U53C A70U, the yeast fitness was no more than 0.5.

As for C4A C24G C30U A45G, the yeast fitness turned out to be 0.523.

G10A A15U G51A A65U: the yeast fitness stood at 0.603.

As to U2C G9A C31A C49A U59A C61G, the yeast fitness was no more than 0.5.

As to G6C C11G A14U C22U G44A C55A G63A, the yeast fitness is no more than 0.5.

G18A C22G C31U: the yeast fitness came to 0.682.

C11U C24U C29G G38A A40C C61A A65G: the yeast fitness was no more than 0.5.

In the case of C4U C30G A36U C66A, the yeast fitness was no more than 0.5.

Take U32C C46U G50A G56C C62A C66U: the yeast fitness was no more than 0.5.

As for C30U G39A A40C U53A, the yeast fitness turned out to be 0.565.

As for U2A U32A, the yeast fitness worked out at 0.72.

For the variant C22U C30A C34U G38C, the yeast fitness was no more than 0.5.

As for A14U C30U C55G, the yeast fitness was no more than 0.5.

For the variant C11U A37G G48A, the yeast fitness worked out at 0.597.

For the variant U28A C31A G44A, the yeast fitness came out at 0.568.

Turning to A14U A37G G44C A45C G50A C55G, the yeast fitness was 0.594.

In the case of A21C G41A G48C G51C G52C, the yeast fitness was no more than 0.5.

Regarding G50A G58C, the yeast fitness worked out at 1.01.

Consider A14U C30U C62A, for which the yeast fitness is no more than 0.5.

In the case of C5G A14U C49A A57G, the yeast fitness worked out at 0.639.

On to C29U G41C C49A, for which the yeast fitness came out at 0.62.

Turning to U32A A37G G48A U59C, the yeast fitness was 0.541.

Turning to U8G C49G U53C C60A A69U, the yeast fitness was no more than 0.5.

As for G6A C60A, the yeast fitness was 0.515.

As for U2G A21U A36U A45U A65U A70U, the yeast fitness was no more than 0.5.

In the case of A14G G58A, the yeast fitness stood at 0.836.

For the variant U8G G48A C49G, the yeast fitness is no more than 0.5.

On to C29U A45C A57G A65U, for which the yeast fitness is no more than 0.5.

For the variant C34U G41C C60U, the yeast fitness was no more than 0.5.

As to C5G G12C C33U G68C, the yeast fitness was found to be 0.612.

As to C11A C27G C61G G68A, the yeast fitness was no more than 0.5.

As for A20G C33A A36C U47A, the yeast fitness was no more than 0.5.

Consider A40C G48C A69C, for which the yeast fitness was 0.57.

For the variant C49U C62G C66U, the yeast fitness turned out to be 0.608.

For A40U U54C C60A, the yeast fitness was no more than 0.5.

For the variant A15U A45C C46A G67A, the yeast fitness is no more than 0.5.

With A21U C31A C61U, the yeast fitness is no more than 0.5.

For C11U U28G, the yeast fitness was found to be 0.792.

Regarding U7A A20G C31U A57C G67C, the yeast fitness was no more than 0.5.

As to U19C A70U, the yeast fitness turned out to be 0.953.

Regarding U3C C5G A40G, the yeast fitness is no more than 0.5.

Consider G44U G58A, for which the yeast fitness stood at 0.946.

Take C24U G25C G56A: the yeast fitness amounted to 0.882.

As to A15G C24G C31G G50A, the yeast fitness is no more than 0.5.

Regarding C61A G67C, the yeast fitness was found to be 0.664.

As for G9A C33U U47C, the yeast fitness was no more than 0.5.

Consider U2A C4A C5G A36G G67A, for which the yeast fitness was no more than 0.5.

Take G10C C33G A36C C46A A65U: the yeast fitness was found to be 0.53.

For A14G A15U G39U C61U, the yeast fitness is no more than 0.5.

As to A14G C31U G68A, the yeast fitness is 0.568.

Take C5A C46A G56C G68A A70G: the yeast fitness is no more than 0.5.

In the case of G6A A57U G58A A65U, the yeast fitness was no more than 0.5.

With G6A A14U C34A A70G, the yeast fitness is no more than 0.5.

C4A U19G A36C: the yeast fitness is 0.506.

Consider G10A C24A C30A C31G A43U, for which the yeast fitness was no more than 0.5.

Turning to G10C U35G A43C U47C C55U A69C, the yeast fitness came to 0.574.

In the case of G56A A57C, the yeast fitness stood at 0.699.

Consider G18A G25A A70G, for which the yeast fitness is 0.54.

On to A20U U59G, for which the yeast fitness turned out to be 0.728.

For the variant A40G G44C U53C C55A A65U, the yeast fitness is no more than 0.5.

As to A20C G25C G38C A43G, the yeast fitness was no more than 0.5.

For U7A U16C C24G C30G A36U, the yeast fitness is no more than 0.5.

On to A20U G68A, for which the yeast fitness is 0.843.

Take U7G A15G: the yeast fitness was found to be 0.913.

For G6A A20U G52C, the yeast fitness was no more than 0.5.

Turning to A57C U64G C66U, the yeast fitness was no more than 0.5.

On to U2C C5G C11G C29U A36U G50C U54G, for which the yeast fitness is 0.628.

As to C27A G67C, the yeast fitness worked out at 0.786.

As for C5U U7A U35A A36U A45U, the yeast fitness is no more than 0.5.

In the case of C24U C31A G56C, the yeast fitness is 0.544.

Regarding C11U A15C G17C C22U C34G, the yeast fitness was no more than 0.5.

Turning to G48A C55U A70G, the yeast fitness was no more than 0.5.

On to U28C A37C A69C, for which the yeast fitness was no more than 0.5.

With G10C G25C C55A, the yeast fitness was determined as 0.545.

With C27G U28A C30G C31U C60A A70C, the yeast fitness is no more than 0.5.

On to C31A G44C C60G, for which the yeast fitness was no more than 0.5.

Consider G12C C34U C46A, for which the yeast fitness was no more than 0.5.

Take C5A C22G C27G A36U A40C A57U C66U: the yeast fitness was no more than 0.5.

Regarding U8A G18A U32A G58A, the yeast fitness was no more than 0.5.

Turning to C22U C27U U54G, the yeast fitness was no more than 0.5.

As to U19A C22G C24U C33G, the yeast fitness was found to be 0.674.

In the case of A15G A42C G52C, the yeast fitness was no more than 0.5.

With A21G C27U A69U, the yeast fitness was 0.772.

G25C A40C G68C: the yeast fitness was determined as 0.645.

With C4U U35C A45G C49G G56A A65C, the yeast fitness is no more than 0.5.

As for U19G A20U C27G A36G, the yeast fitness was no more than 0.5.

For the variant A36U A37G G50C, the yeast fitness was no more than 0.5.

Take A15G C46G G67A: the yeast fitness was 0.623.

For C31A A43G A45C, the yeast fitness stood at 0.541.

For G10C A14C, the yeast fitness was determined as 0.61.

In the case of C24G C27A U32C U64A, the yeast fitness was no more than 0.5.

U8C C30G C31G: the yeast fitness came out at 0.58.

With C34U C55A, the yeast fitness came out at 0.623.

As for U26C C29G A43U, the yeast fitness is no more than 0.5.

U8C C11U C29A: the yeast fitness was no more than 0.5.

Consider U7C C33G A37G A70G, for which the yeast fitness is no more than 0.5.

C30U A36G C61G: the yeast fitness was no more than 0.5.

Regarding C5U A42C G67U, the yeast fitness amounted to 0.69.

On to C4A G18C C33G, for which the yeast fitness was 0.591.

Regarding A40C G52C G67A, the yeast fitness was determined as 0.55.

On to U2C C30U U54A, for which the yeast fitness was no more than 0.5.

Regarding C4A G63C, the yeast fitness was determined as 0.748.

With C4U G17A, the yeast fitness was 0.973.

As to C29G A40U G50C G67U A69G, the yeast fitness was no more than 0.5.

Regarding C31U G48C U59A G67C A69C, the yeast fitness is no more than 0.5.

Regarding U3A A14U C60G C61U C62G A65U, the yeast fitness is no more than 0.5.

With U35A, the yeast fitness was 0.715.

On to A21C C33U C61A A70C, for which the yeast fitness was determined as 0.578.

Turning to G17C A40G A42C A45U U54C, the yeast fitness is no more than 0.5.

A15C C29U C31U G67C: the yeast fitness was 0.591.

As to C31G U54G, the yeast fitness came out at 0.6.

Regarding C11G G17C C34A A43C G56C, the yeast fitness is no more than 0.5.

As to C5U U7A C62A, the yeast fitness is no more than 0.5.

On to G38C G48C, for which the yeast fitness turned out to be 0.722.

Take C11G C46G: the yeast fitness stood at 0.75.

For the variant G17A U19C C66U, the yeast fitness stood at 0.665.

Consider C5U C29G, for which the yeast fitness was found to be 0.64.

For C4A G18C C33U U59A, the yeast fitness was no more than 0.5.

Turning to C4G C5U A37U, the yeast fitness was no more than 0.5.

Take U19C G23A C29G: the yeast fitness was no more than 0.5.

Consider U19G C24G, for which the yeast fitness turned out to be 0.553.

Turning to C5G A36U C66U, the yeast fitness was no more than 0.5.

For the variant G6C U8A G51A, the yeast fitness is no more than 0.5.

As to U2A U3A C24G G52C, the yeast fitness is no more than 0.5.

Take C4A U16G C30A: the yeast fitness was 0.62.

Regarding U3C U28C, the yeast fitness came out at 1.08.

For the variant G9C C27U G58C, the yeast fitness was 0.639.
